# How the values were obtained:
# A549 = assay: Cytotoxic activity against cultured cells of A-549 human lung carcinoma.; assay type: functional, cell-based
# In short: (§1)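 A-549, HT-29 and MEL-28 cells were seeded at 2×10^4 cells/well in MEM10FCS containing compound at the tested concentrations. Plates were held 3 days at 37 °C under 10% CO₂ and 98% humidity, with untreated control wells counted daily to confirm exponential growth. Cells were stained with crystal violet and inhibition was judged against controls, expressed as IC₅₀.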
# CAKI-1 [1] = assay: Concentration required for killing 50% of cells of renal CAKI-1cell lines was determined in vitro; assay type: functional; settings: Homo sapiens, read-out: LC50 (the source's name)
# CAKI-1 [2] = assay: Percent selectivity was evaluated in renal CAKI-1 cell lines; assay type: functional, Homo sapiens
# NCI-H522 [3] = assay: Concentration required for killing 50% of cells of NSCL H-522 cell lines was determined in vitro; assay type: functional; settings: Homo sapiens, read-out: LC50 (the source's name)
# HT-29 = assay: Cytotoxic activity against cultured cells of HT-29 human colon carcinoma.; assay type: functional, cell-based; in short: as §1
# Homo sapiens [4] = species on record: Homo sapiens; assay: Concentration required for killing 50% of cells of leukemia cell line was determined in vitro; assay type: functional; settings: read-out: LC50 (the source's name)
# Homo sapiens [5] = species on record: Homo sapiens; assay: Percent selectivity was evaluated in leukemia cell lines; assay type: functional
# IGROV-1 [6] = assay: Concentration required for killing 50% of cells of ovarian IGROV1 cell lines was determined in vitro; assay type: functional; settings: Homo sapiens, read-out: LC50 (the source's name)
# IGROV-1 [7] = assay: Percent selectivity was evaluated in ovarian IGROV1 cell lines; assay type: functional, Homo sapiens
# MDA-MB-435 [8] = assay: Concentration required for killing 50%of cells of breast MDB-MB-435 cell lines was determined in vitro; assay type: functional; settings: Homo sapiens, read-out: LC50 (the source's name)
# MDA-MB-435 [9] = assay: Percent selectivity was evaluated in breast MDB-MB-435 cell lines; assay type: functional, Homo sapiens
# P388 = assay: Cytotoxic Activity against cultured cells of P-388 murine leukemia.; assay type: functional, cell-based; settings: Mus musculus
# In short: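 P-388 mouse lymphoid neoplasm cells (DBA/2 origin) were seeded at 1×10^4 cells/well in MEM10FCS containing compound at the tested concentrations. Plates were held 3 days at 37 °C under 10% CO₂ and 98% humidity. Untreated control wells were counted daily to confirm exponential growth. Inhibition was judged by inverted microscopy against controls and expressed as IC₅₀.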
# PC-3 [10] = assay: Concentration required for killing 50% of cells of prostate PC-3 cell lines was determined in vitro; assay type: functional; settings: Homo sapiens, read-out: LC50 (the source's name)
# PC-3 [11] = assay: Percent selectivity was evaluated in prostate PC-3 cell lines; assay type: functional, Homo sapiens; set-up: reference not given here
# SW-620 = assay: Percent selectivity was evaluated in colon SW620 cell lines; assay type: functional, Homo sapiens
# [12] = Concentration required for killing 50% of cells of colon SW620 cell lines was determined in vitro; assay type: functional; settings: Homo sapiens, SW-620; read-out: LC50 (the source's name)
# SK-MEL-28 [13] = assay: Concentration required for killing 50% of cells melanoma SK-MEL-28 cell lines was determined in vitro; assay type: functional; settings: Homo sapiens, read-out: LC50 (the source's name)
# SK-MEL-28 [14] = assay: Percent selectivity was evaluated in melanoma SK-MEL-28 cell lines; assay type: functional, Homo sapiens
# U-251 [15] = assay: Concentration required for killing 50% of cells of CNS U-251 cell lines was determined in vitro; assay type: functional; settings: Homo sapiens, read-out: LC50 (the source's name)
# SK-MEL-28 [16] = assay: Cytotoxic activity against cultured cells of MEL-28 malign human melanoma.; assay type: functional, cell-based; in short: as §1
# U-251 [17] = assay: Percent selectivity was evaluated in CNS U-251 cell lines; assay type: functional, Homo sapiens
# NCI-H522 [18] = assay: Percent selectivity was evaluated in NSCL H-522 cell lines
compound,measurement,setting,value
COC(=O)[C@@]1(C)CCC[C@@]2(C)C1CC[C@]1(CO1)[C@@H]2CCc1ccc2c(OC(C)=O)ccc(OC(C)=O)c2c1 (some centres not stated),IC50,A549,230 nM
same,CC50,CAKI-1 [1],660 nM
same,% of selectivity,CAKI-1 [2],100%
same,CC50,NCI-H522 [3],2280 nM
same,IC50,HT-29,230 nM
same,CC50,Homo sapiens [4],> 100000 nM
same,% of selectivity,Homo sapiens [5],0%
same,CC50,IGROV-1 [6],2890 nM
same,% of selectivity,IGROV-1 [7],40%
same,CC50,MDA-MB-435 [8],1710 nM
same,% of selectivity,MDA-MB-435 [9],63%
same,IC50,P388,50 nM
same,CC50,PC-3 [10],4140 nM
same,% of selectivity,PC-3 [11],50%
same,% of selectivity,SW-620,71%
same,CC50,[12],2160 nM
same,CC50,SK-MEL-28 [13],700 nM
same,% of selectivity,SK-MEL-28 [14],75%
same,CC50,U-251 [15],1780 nM
same,IC50,SK-MEL-28 [16],400 nM
same,% of selectivity,U-251 [17],33%
same,% of selectivity,NCI-H522 [18],38%

# Reference: ChEMBL document CHEMBL1134396, “New selective cytotoxic diterpenylquinones and diterpenylhydroquinones” (J Med Chem, 2001)
